Values after ≈ are worked out from the molar mass of the structure shown. Where only a bound is given, the exact number is not on record here.

Common to all, as to assay type: functional
The test system of experiment [1] is Mycobacterium tuberculosis. Briefly: Antimicrobial activity against Mycobacterium tuberculosis H37Rv. Put shortly: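 M. tuberculosis H37Rv grown 5 d in 7H9-Tw-OADC with 10-point two-fold serial dilutions from DMSO (final DMSO 2%). Top concentration 200 µM, or 50-fold below the stock for poorly soluble compounds. Controls: medium/DMSO background, 100 µM rifampicin for zero growth, DMSO for maximum growth, plus a rifampicin dose-response. Growth read by OD590 and fluorescence (Ex 560/Em 590).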

Experiment [2] is described as follows: Cytotoxicity against human OVCAR3 cells. The note with it: OVCAR-3.
The next experiment has as its system MCF7. Briefly: Cytotoxicity against human MCF7 cells.
Experiment [3] in a line: Cytotoxicity against human HL60 cells. The note with it: HL-60.
Experiment [4] relates to Cryptococcus neoformans. Briefly: Antimicrobial activity against […].
A further experiment concerns Candida tropicalis. Briefly: Antimicrobial activity against Candida tropicalis.
Experiment [5] relates to Candida albicans. Briefly: Antimicrobial activity against Candida albicans.
In a further experiment the test system is MDA-MB-231. Briefly: Cytotoxicity against human MDA-MB-231 cells.
The next experiment has as its system MDA-MB-468. Kind of experiment: Cytotoxicity against human MDA-MB-468 cells.
The test system of a further experiment is Bacillus subtilis. Briefly: Antibacterial activity against Bacillus subtilis ATCC 6051 after 24 hrs by two-fold broth microdilution method. To be noted: ATCC 6051, 24 h. Put shortly: (§1)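 Strains subcultured one day before testing; colonies suspended in sterile water and adjusted to 0.5 McFarland (1.5 × 10^8 cfu/ml). Two-fold dilutions in MHB (medium pH 7.4 ± 0.1), final 200 to 0.39 µg/ml. Incubated 37 ± 1 °C for 24 h, then resazurin (0.4 mg/ml) added for a further 5 h. MIC read by colour: blue = no growth, pink = growth.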

The test system of experiment [6] is Cryptococcus neoformans. Briefly: Antifungal activity against […] clinical isolate after 24 hrs by two-fold broth microdilution method. Put shortly: as §1
In a further experiment the test system is Aspergillus niger. Kind of experiment: Antifungal activity against Aspergillus niger ATCC 16404 after 24 hrs by two-fold broth microdilution method. To be noted: ATCC 16404, 24 h. Put shortly: as §1
For experiment [7], the system named is Candida albicans. Kind of experiment: Antifungal activity against Candida albicans clinical isolate after 24 hrs by two-fold broth microdilution method. Put shortly: as §1
The subject of experiment [8] is Candida albicans. Briefly: Antifungal activity against Candida albicans ATCC 90028 after 24 hrs by two-fold broth microdilution method. To be noted: ATCC 90028, 24 h. Put shortly: as §1
In a further experiment the test system is Staphylococcus aureus. Briefly: Antibacterial activity against Staphylococcus aureus ATCC 25923 after 24 hrs by two-fold broth microdilution method. The note with it: ATCC 25923, 24 h. Put shortly: as §1
Another experiment has as its system Escherichia coli. Briefly: Antibacterial activity against Escherichia coli ATCC 35218 after 24 hrs by two-fold broth microdilution method. The note with it: ATCC 35218, 24 h. Put shortly:
as §1

Another experiment concerns Pseudomonas aeruginosa. Kind of experiment: Antibacterial activity against Pseudomonas aeruginosa ATCC 27853 after 24 hrs by two-fold broth microdilution method. To be noted: ATCC 27853, 24 h. Put shortly: as §1
The subject of experiment [9] is Cryptococcus neoformans. Briefly: Antifungal activity against […] ATCC 66031 after 24 hrs by two-fold broth microdilution method. To be noted: ATCC 66031, 24 h. Put shortly:
as §1

With `O=C(NN=C1CCCCC1)c1ccncc1`, 30 µg/mL (≈ 138 µM) was the least that counted as inhibitory in [1] (MIC).

With `CC1=NN2C(=NC(C)C2C(=O)NNc2ccc(O)cc2)S1` (stereo not given), the GI50 was 5.51 µM in experiment [2], 4.51 µM in the experiment with MCF7 and 4.5 µM in experiment [3].

Consider `COc1ccc(-c2nn3cc(-c4ccc(Br)cc4)nc3s2)cc1OC`, for which the MIC was 6.25 µg/mL (≈ 15 µM) against Cryptococcus neoformans [4], 12.5 µg/mL (≈ 30 µM) with Candida tropicalis and 6.25 µg/mL (≈ 15 µM) against Candida albicans [5].

In the case of `COc1ccc(C(=O)/C=C2\C(=O)Nc3ccc(Cl)cc32)cc1OC`, the concentration for 50% growth inhibition (GI50) with MDA-MB-231 stood at 8.54 µM; with MDA-MB-468, 4.76 µM; with MCF7 it was 3.95 µM.

In the case of `O=C(/C=C/c1c(-c2ccc(Br)cc2)nc2sc(-c3ccccc3Br)nn12)c1ccccc1`, the MIC is above 200 µg/mL with Bacillus subtilis; 6.25 µg/mL (≈ 11.1 µM) in the experiment on Cryptococcus neoformans [6]; above 200 µg/mL against Aspergillus niger; above 200 µg/mL in the experiment on Candida albicans [7]; 200 µg/mL (≈ 354 µM) with Candida albicans [8]; 200 µg/mL (≈ 354 µM) in the experiment with Staphylococcus aureus. In addition, the MIC against Escherichia coli is above 200 µg/mL; against Pseudomonas aeruginosa, above 200 µg/mL; with Cryptococcus neoformans [9], 1.56 µg/mL (≈ 2.76 µM).

For the molecule `COc1ccc(-c2nn3c(/C=C/C(=O)c4ccc(C)cc4)c(-c4ccc(Br)cc4)nc3s2)cc1`, the MIC is above 200 µg/mL in the experiment with Bacillus subtilis; 3.12 µg/mL (≈ 5.89 µM) with Cryptococcus neoformans [6]; above 200 µg/mL against Aspergillus niger; above 200 µg/mL with Candida albicans [7]; 200 µg/mL (≈ 377 µM) against Candida albicans [8]; above 200 µg/mL with Staphylococcus aureus. The MIC against Escherichia coli is 200 µg/mL (≈ 377 µM); in the experiment with Pseudomonas aeruginosa, above 200 µg/mL; against Cryptococcus neoformans [9], 1.56 µg/mL (≈ 2.94 µM).

As for `Cc1ccc(C(=O)/C=C/c2c(-c3ccc(Br)cc3)nc3sc(-c4ccc(Cl)cc4)nn23)cc1`, the MIC against Bacillus subtilis is above 200 µg/mL; against Cryptococcus neoformans [6] it was 6.25 µg/mL (≈ 11.7 µM); against Aspergillus niger it was above 200 µg/mL; against Candida albicans [7], above 200 µg/mL; against Candida albicans [8], 50 µg/mL (≈ 93.5 µM); in the experiment with Staphylococcus aureus it was above 200 µg/mL. Further, the figures for the minimal inhibitory concentration (MIC) with Escherichia coli, against Pseudomonas aeruginosa and against Cryptococcus neoformans [9] were above 200 µg/mL, above 200 µg/mL and 3.12 µg/mL (≈ 5.84 µM), respectively.

`Brc1ccc(-c2nc3sc(-c4ccccc4Br)nn3c2/C=N/C2CC2)cc1`: the MIC in the experiment on Bacillus subtilis came to 200 µg/mL (≈ 398 µM); in the experiment with Cryptococcus neoformans [6] it was 200 µg/mL (≈ 398 µM); in the experiment on Aspergillus niger it was 100 µg/mL (≈ 199 µM); in the experiment with Candida albicans [7], 50 µg/mL (≈ 99.6 µM); with Candida albicans [8], 25 µg/mL (≈ 49.8 µM); with Staphylococcus aureus it was 200 µg/mL (≈ 398 µM). The MIC was determined as 200 µg/mL (≈ 398 µM) in the experiment on Escherichia coli, 50 µg/mL (≈ 99.6 µM) against Pseudomonas aeruginosa and 100 µg/mL (≈ 199 µM) against Cryptococcus neoformans [9].

On to `Brc1ccc(-c2nc3sc(-c4ccc(I)cc4)nn3c2/C=N/C2CC2)cc1`, for which the MIC in the experiment on Bacillus subtilis is 200 µg/mL (≈ 364 µM); against Cryptococcus neoformans [6], above 200 µg/mL; against Aspergillus niger, 100 µg/mL (≈ 182 µM); in the experiment on Candida albicans [7], 50 µg/mL (≈ 91 µM); in the experiment with Candida albicans [8], 25 µg/mL (≈ 45.5 µM); in the experiment on Staphylococcus aureus, 200 µg/mL (≈ 364 µM). The MIC in the experiment on Escherichia coli was 200 µg/mL (≈ 364 µM); against Pseudomonas aeruginosa it was 50 µg/mL (≈ 91 µM); with Cryptococcus neoformans [9], 100 µg/mL (≈ 182 µM).

These data come from ChEMBL document CHEMBL3414553, “Novel imidazo[2,1-b]-1,3,4-thiadiazoles as promising antifungal agents against clinical isolate of Cryptococcus neoformans” (2015).
